EP2 mod – EP2 receptor modulators, cAMP readout, primary screen, cell-based, HTRF cAMP, PGE2 stimulation. Prostaglandin E2 receptor EP2 subtype (Homo sapiens), P43116. EP2-expressing cells, cAMP HTRF FRET, PGE2 co-stimulation. induction, % at 25 µM. 0.83% of 260,000 active;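 active = compounds whose cAMP rise, as percent of the full-agonist control response, exceeds 60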;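 note: rat C6 glioma line stably carrying human EP2 under a CMV promoter; the protocol text gives 20 µM as final concentration; 100% = response of wells given 1 µM PGE2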
PGE2 EP2 inh – human EP2 receptor antagonists, primary screen, TR-FRET cAMP, C6 glioma cells. Prostaglandin E2 receptor EP2 subtype (Homo sapiens), P43116. C6 glioma cells expressing human EP2; cells stimulated with saturating PGE2. 0.52% of 260,000 active. inhibition, % at 25 µM;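 active = percent inhibition above 40 after rounding to a whole number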;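 note: rat C6 glioma host cells with rolipram phosphodiesterase inhibitor present; the protocol text gives 20 µM as final concentration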
T cell modulator – modulators of CD8 T cell-vesicle binding, primary screen, mouse 2C CD8+ T cells, flow cytometry; 2C CD8+ T cell-vesicle binding; stronger effect = lower value; response (vesicle binding), % at 7 µM; 0.068% of 330,000 active; AID 2052, 2009;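 active = response, share of CD8 T cells binding vesicles, and their 90th percentile fluorescence all below set limits, cut at about 80% in these data, passing the limit was not always enough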;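 note: values below 100% mean blocked vesicle binding to the CD8+ T cells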
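Assay system – 2C mouse CD8+ T cells · Also added – QL9-loaded Drosophila micro-vesicles · Timing – Cell–vesicle co-incubation 1.5 h at 37 °C, staining 20 min on ice · Signal – flow cytometry of vesicle-bound cells · Measure – percent CD8+ FL2 mean versus row control · Controls – Peptide-free naked vesicles (low) and QL9 vesicles with 0.7% DMSO vehicle (high)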
MC4R ag barr – MC4R agonists recruiting beta-arrestin, primary screen, cell-based, luminescence, agonist arm of biased-ligand search | activation, % at 8.9 µM | U2OS MC4R beta-arrestin complementation; percent of melanotan II response, DMSO zero | 0.98% of 360,000 active | AID 540308, 2011;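 active = activation above a per-plate cutoff, the mean activation of sample wells on that plate plus 3 SD, cut at about 8% in these data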
Target sequence (P32245 whole entry, looked up): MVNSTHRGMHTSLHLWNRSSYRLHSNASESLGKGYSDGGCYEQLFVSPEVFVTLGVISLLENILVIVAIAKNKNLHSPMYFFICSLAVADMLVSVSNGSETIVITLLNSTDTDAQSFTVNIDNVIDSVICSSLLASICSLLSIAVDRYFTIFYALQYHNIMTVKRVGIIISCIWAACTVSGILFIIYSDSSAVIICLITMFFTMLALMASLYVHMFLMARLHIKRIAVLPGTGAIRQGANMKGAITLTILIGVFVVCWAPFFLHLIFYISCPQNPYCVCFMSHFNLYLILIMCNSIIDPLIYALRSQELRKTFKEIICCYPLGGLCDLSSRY
MC4R antagonist – MC4R antagonists of cAMP signaling, primary screen, cell-based, TR-FRET, antagonist arm of biased-ligand search | MC4R-expressing cells, MTII-stimulated cAMP, LANCE TR-FRET | inhibition, % at 6.5 µM | 0.48% of 360,000 active;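 active = inhibition above its plate's cutoff, the mean of tested wells on that plate plus 3 SD, cut at about 29% in these data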;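 note: 0% = Melanotan II alone and 100% = Melanotan II plus saturating MCL0020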
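Assay system: U2OS-MC4R stable cell line; Also added: Melanotan II; Technique: Eu-cAMP/anti-cAMP TR-FRET, emission 671 nm; Times: 30-min compound, 1-h challenge, 1-h detection, room temperature.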
Exocytosis inh – LAMP-1 surface exposure blockers, TALL-104 cells – cell-based, flow cytometry, MLPCN library, primary screen | inhibition, % at 10 µM | TALL-104 LAMP-1 surface exposure; cells stimulated with thapsigargin and PMA | AID 651702, 2012 | 0.66% of 360,000 active;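 active = inhibition above about 55%, limit read from the data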
The depositor's hits bear a star; i = inactive; x = no result shown; + = active, no number; ! = repeats disagree. Sampled rows, rich in hits. Any-hit rate of the full collection: about 2.6%.

SMILES	EP2 mod	PGE2 EP2 inh	T cell modulator	MC4R ag barr	MC4R antagonist	Exocytosis inh
N#Cc1cccc2c1-c1ccccc1/C2=N/NC(N)=S	x	x	219	17*	-47	10
Cc1cc(=O)oc2cc(NC(=O)C3COc4ccccc4O3)ccc12 (configuration not stated)	21	4	235	11*	13	2
CCN(CC)c1nc(-c2ccccc2)nc2ccccc12	x	x	402	-1	6	-6
COc1ccccc1Nc1nc2ccc(C)cc2cc1C#N	61*	x	230	1	-1	-4
c1ccc(C2CNCCc3ccccc32)cc1 (configuration not stated)	x	x	256	0	5	-7
Cc1cccc(OCCNC(=S)NC(=O)c2cncc(Br)c2)c1	x	x	818	9.3*	0	-13
CC(=O)c1nn(-c2ccc(Br)cc2)cc1C(=O)c1ccco1	31	13	223	1	4	0
Cc1ccc2nc(N3C(=O)C(O)=C(C(=O)c4ccco4)C3c3cccs3)sc2c1 (configuration not stated)	31	75*!	246	0	2	-4
COc1cc(OC)cc(-c2oc(=O)c3cc(OC)c(OC)cc3c2C(F)(F)F)c1	x	x	60*	-2	0	-2
COC1=C(OC)C(=O)C(CCCCCCCCCCO)=C(C)C1=O	x	22	x	2	7	8
CCOC(=O)c1cc(-c2cccnc2)nn1-c1ccccn1	30	15	482	-2	1	-2
C[c-]1[c-](C)[c-](C)[c-](C)[c-]1C.[Fe].c1cc2nccc(N3CCCC3)[c-]2c1 (configuration not stated)	-3	55*!	207	-1	1	-4
CN(C)CC1(c2ccccc2)CCCC1	13	4	200	1	2	3
CN(CC(=O)Nc1ccc(Cl)cc1)C(=O)COc1ncnc2ccccc12	x	x	267	-3	0	0
COc1cccc(C2C=C(c3ccc(Br)s3)Nc3ncnn32)c1OC (configuration not stated)	-43	112*	192	-2	13	-3
Cc1cccc(OCC(=O)Nc2nc3ccc([N+](=O)[O-])cc3s2)c1C	-18	x	574	9.1*	17	0
Cc1ccc(-n2c([O-])nc(-[n+]3ccccc3)c2C=O)cc1	-3	13	223	-2	0	4
COc1cccc(N=c2oc3cc(O)ccc3cc2C(=O)Nc2nccs2)c1	-37	7	x	x	x	x
CC(C)(C)c1ccc(S(=O)(=O)/C=C/C#N)cc1	-20	97*	x	x	x	x
COc1cc(/C=C2/C(=N)N3C=CSC3=NC2=O)ccc1OCCCOc1c(C)cccc1C	-30	9	22	8.4*	2	6
NC(Cc1ccccc1)c1csc(NC(=O)Nc2ccccc2Oc2ccccc2)n1 (configuration not stated)	x	x	x	5	5	28
Nc1ncnc2c1nc(N1CCCCC1)n2[C@@H]1O[C@H](CO)[C@@H](O)[C@H]1O	x	x	244	-1	0	1
C=CCn1c(=NC(=O)c2ccco2)sc2cc(C(=O)OCC)ccc21	33	41*	0	-2	7	2
CCN1/C(=C/C(C)=C/c2sc3ccccc3[n+]2CC)Sc2ccccc21	-255	+	320	-3	-45	82*
N#Cc1c(Nc2ccc(Cl)cc2)s[nH]c1=O	0	6	635	-3	0	83*
SMILES	EP2 mod	PGE2 EP2 inh	T cell modulator	MC4R ag barr	MC4R antagonist	Exocytosis inh
Cc1ccc(S(=O)(=O)Nc2ccccc2C(=O)Nc2nc(-c3ccc(F)cc3)cs2)cc1	-5	8	297	0	17	2
c1cnc2c(SCc3ccc(-c4nnco4)cc3)cccc2c1	-32	17	364	2	-16	69*
COc1cc(SC#N)ccc1N=Cc1c(C)[nH]n(-c2ccc(Cl)cc2)c1=O	23	16	416	0	5	-2
CCCOc1ccc(F)cc1-c1cc(C(=O)Nc2cc(OC)c(OC)c(OC)c2)[nH]n1	x	x	x	3	7	6
CCC(=C(c1ccc(OC)cc1)c1ccc(OC)cc1)c1cn(CC(O)CN(CCO)CCO)c2ccccc12 (configuration not stated)	17	0	639	1	5	72*
CC1=C(C(=O)OCc2ccccc2)C(c2ccc(Br)cc2)NC(=O)N1CCCCCC(=O)O (configuration not stated)	x	6	x	-1	10	22
CCOC(=O)C(C(=O)OCC)c1cc(Br)c2noc3c2c1C(=O)c1ccccc1-3	-42	16	241	-3	-3	98*
CCn1c(CN2CCC3(CC2)NC(=O)c2ccccc2O3)nc2ccccc21	-15	6	x	x	x	x
COC(=O)C1=C(C)NC(C)=C(C(=O)OCC(C)C)C1c1ccccc1[N+](=O)[O-] (configuration not stated)	x	19	954	0	21	68*
CC(=O)C(=Nc1ccccc1Cl)NNc1ccc(Cl)cc1	-68	4	282	0	5	89*
COCC(C)n1c(C)cc(C(=O)CSc2nc3ccccc3c(=O)[nH]2)c1C (configuration not stated)	62*	7	182	-1	5	6
COc1ccc(/C=C/C(=O)NC(=S)Nc2ccc(S(=O)(=O)Nc3cc(C)on3)cc2)cc1	-134	45*	225	4	13	34
COc1ccc(C)cc1NC(=O)Cn1c(=O)oc2ccccc21	x	x	99	0	6	1
CC1(C)S[C@H]2[C@H](NC(=O)Cc3ccccc3)C(=O)N2[C@@H]1C(=O)O	19	49*	x	x	x	x
Clc1ccc(-c2nnc(Sc3nc4ccccc4o3)c3ccccc23)cc1	1	19	265	-3	7	0
CCN(CC)c1nc(Oc2ccc(C(=O)OC)cc2)nc(N2CCOCC2)n1	62*	2	266	0	6	5
CC(NC(=O)c1cc(-c2cccnc2)nc2ccc(Br)cc12)C1CCCO1 (configuration not stated)	x	x	208	-2	6	-3
CCCN(C(=O)CSc1nnc(-c2ccoc2C)n1N)C1CCS(=O)(=O)C1 (configuration not stated)	4	11	290	-2	-2	-5
Nc1nonc1-n1nnc(C(=O)N/N=C/c2ccc(Br)cc2)c1-c1ccc2c(c1)OCO2	x	x	137	8.8*	7	19
CN(C)CCC1Sc2ccccc2Oc2ccccc21 (configuration not stated)	-5	11	130	-2	7	0
COCC(=O)NCCCn1ccnc1	-13	5	x	x	x	x
Cc1ccc(NN2C(=O)C=C(c3ccccc3)C2=O)cc1	-93	48*	x	2	-16	67*

Screening data as filed in PubChem.
